The list is not random: actives were taken first. Their share in the collection is about 3.9%.
SR-BI HDL uptake = mouse SR-BI HDL lipid transfer inhibition | inhibition, % at 12.5 µM | Q61009 | 320,000 compounds, 0.96% hits | ldlA[mSR-BI] CHO cells, DiI-HDL uptake fluorescence, 3 h;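 active = mean replicate inhibition of at least 70% and a set share of replicates each scoring 70 or more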;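 also: 0% = median of neutral control wells and 100% = median of positive control wells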
HIF act = HIF pathway transcriptional activation | U2OS HRE-luciferase reporter, luminescence; normalized: DMSO 0%, desferrioxamine 100% | activation, % at 7.5 µM (by protocol) | 300,000 compounds, 0.32% hits | AID 1910;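 active = mean activation of at least 10% of the iron chelator positive control signal, with at least half of replicates also reaching 10%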
AHR activator = activates the human aryl hydrocarbon receptor; P35869; AHR-responsive luciferase reporter cells, luminescence; activation, % at 5 µM; 320,000 compounds, 2.5% hits; AID 2796; in the data active = activation above about 47%;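 also: 0% = vehicle wells and 100% = reference agonist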
FXN GAA850 act = frataxin GAA850 promoter activation; HEK293 lucGAA850 FXN promoter luciferase reporter, 24 h; percent of 10 µM SAHA response; activation, % at 6 µM; 360,000 compounds, 0.56% hits; AID 540364;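 active = activation above the average of all compounds screened plus 3 SD, cutoff fixed separately per campaign, cut at about 7.5% in these data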;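 also: 0% = DMSO wells and 100% = 10 µM SAHA wells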
SR-BI DiI-HDL act = activators of SR-BI mediated HDL lipid uptake; CHO ldlA[mSR-BI] cells, DiI-HDL uptake fluorescence, 3 h; 100 = double the neutral-control signal; activation, % at 12.5 µM; 320,000 compounds, 0.096% hits;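 active = mean replicate activation of at least 60% and every replicate at or above 60%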;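 also: 0% = median plate neutral-control signal and 100% = twice that signal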
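Assay system: LDL receptor-deficient CHO ldlA cells overexpressing murine SR-BI / Medium: BSA-supplemented, HEPES-buffered Ham's F12, pH 7.4 / Probe or stimulus: DiI-labelled HDL at 10 µg/mL final / Timing: compound with DiI-HDL co-incubation, 3 h at 37 °C / Technique: bottom-read cell fluorescence after medium removal, ex 550/em 595 nm / Measure: HDL uptake via cellular fluorescence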
ABCB6 inh MLPCN = human ABCB6 transporter inhibition. Q9NP58. K562-ABCB6 porphyrin accumulation, flow cytometry, 1 h; stronger effect = lower value. fluorescence ratio to DMSO, % at 10 µM. 360,000 compounds, 0.19% hits;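 active = fluorescence ratio to DMSO below 75%, the collection mean minus 3 SD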;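 also: signal is porphyrin accumulated inside mitochondria; 100% equals median channel fluorescence of DMSO control wells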
Target sequence (Q9NP58 whole entry, looked up): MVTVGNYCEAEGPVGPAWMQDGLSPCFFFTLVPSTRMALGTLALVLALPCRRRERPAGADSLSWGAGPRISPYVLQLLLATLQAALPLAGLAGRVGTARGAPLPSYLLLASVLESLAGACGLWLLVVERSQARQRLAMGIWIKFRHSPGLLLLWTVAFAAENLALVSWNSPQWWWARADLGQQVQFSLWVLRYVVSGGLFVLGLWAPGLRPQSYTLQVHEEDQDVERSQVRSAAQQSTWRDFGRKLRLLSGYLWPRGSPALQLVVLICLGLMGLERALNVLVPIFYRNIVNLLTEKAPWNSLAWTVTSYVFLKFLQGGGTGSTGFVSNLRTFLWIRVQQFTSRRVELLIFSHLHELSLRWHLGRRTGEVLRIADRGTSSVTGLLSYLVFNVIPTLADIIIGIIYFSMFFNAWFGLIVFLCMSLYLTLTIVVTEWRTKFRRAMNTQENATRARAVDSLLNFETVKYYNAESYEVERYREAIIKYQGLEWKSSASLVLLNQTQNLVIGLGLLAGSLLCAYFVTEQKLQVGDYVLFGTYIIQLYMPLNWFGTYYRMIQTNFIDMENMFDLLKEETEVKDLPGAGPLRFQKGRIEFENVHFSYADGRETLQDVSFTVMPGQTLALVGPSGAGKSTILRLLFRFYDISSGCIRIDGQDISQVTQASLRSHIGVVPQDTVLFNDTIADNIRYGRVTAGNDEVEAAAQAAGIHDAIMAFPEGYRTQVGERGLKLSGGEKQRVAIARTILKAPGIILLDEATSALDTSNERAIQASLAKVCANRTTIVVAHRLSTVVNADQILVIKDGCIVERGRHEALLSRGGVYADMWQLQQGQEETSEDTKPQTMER
An asterisk follows results filed as active; · = not tested or not shown.

SMILES | SR-BI HDL uptake | HIF act | AHR activator | FXN GAA850 act | SR-BI DiI-HDL act | ABCB6 inh MLPCN
Cc1cc(NC(=O)c2cccs2)n(-c2nc3ccccc3[nH]2)n1 | 93* | 0 | 14 | 2 | -93 | 106
Cn1cc(S(=O)(=O)N2CCCC2)cc1C(=O)N1CCN(c2cccc(Cl)c2)CC1 | 56 | 0 | 1 | 0 | -56 | 95
CC(=O)c1c(C)[nH]c(C(=O)OCc2csc(CC(=O)Nc3ccccc3C)n2)c1C | 73* | · | 4 | 0 | -73 | 92
O=C(c1ccc(S(=O)(=O)N2CCCC2)cc1)N1CCN(Cc2ccc3c(c2)OCO3)CC1 | 39 | 0 | 1 | -3 | -39 | 94
CCN1CCn2c3c(c4cccc(C)c42)CCCC31 (centres undefined) | -3 | 2 | 61* | 0 | 3 | 99
CCN(CC)c1ccc(/C=N/Nc2nc3ccccc3[nH]2)cc1 | 24 | 2 | · | 7 | -24 | 91
CC(C)=NOC(=O)c1c(C)noc1-c1snnc1C | -12 | 60* | 0 | 0 | 12 | 102
COc1ccc(OCC(=O)N/N=C(\C)c2ccc(-n3ccnc3)cc2)cc1 | -11 | 0 | 55* | -1 | 11 | 97
O=C(N/N=C/c1ccc(Br)s1)c1cccc([N+](=O)[O-])c1 | -6 | 0 | 24 | 0 | 6 | 97
O=C(Nc1ccccc1O)c1c(O)c2c([nH]c1=O)CCCC2 | 33 | 3 | 57* | 7 | -33 | 97
Clc1ccc(/C=N/Nc2ccccn2)cc1 | 17 | 1 | 17 | 6 | -17 | 97
Oc1c(C(Nc2cccc(C(F)(F)F)c2)c2ccncc2)ccc2cccnc12 (centres undefined) | 15 | 24* | 3 | -3 | -15 | 100
CC(C)(C)C(=O)CC1(O)C(=O)N(Cc2ccccc2)c2ccccc21 (centres undefined) | -25 | -1 | 3 | -1 | 25 | 99
COc1ccc2nc(NC(=O)c3cccc(-c4cc5ccccc5oc4=O)c3)sc2c1 | 77* | 2 | 12 | 0 | -77 | 93
CC1(C)CC(c2nc(-c3ccccc3)cs2)CCS1 (centres undefined) | 8 | 0 | -7 | 1 | -8 | 86
COc1ccc(/C=N/Nc2cc(N(C)C)nc(N(C)C)n2)cc1 | 21 | 0 | 49* | 1 | -21 | 98
O=C(Nc1ccc(Cl)cc1)c1cc(S(=O)(=O)Nc2ccccn2)ccc1Cl | · | 0 | 0 | 0 | · | 97
N#Cc1c(C(F)(F)F)cc(-c2ccccc2)nc1SCC(=O)Nc1sc2c(c1C#N)CCC2 | 106* | 0 | 12 | 0 | -106 | 112
Cc1ccc(C)c(C(=O)Nc2nc3ccccc3[nH]2)c1 | -3 | 2 | 48* | 2 | 3 | 96
O=C(Nc1ccc(-c2nc3ccccc3s2)cc1)C1=COCCO1 | 15 | -3 | 50* | 1 | -15 | 99
CC(OC(=O)c1cccnc1SCc1cc(=O)n2ccccc2n1)c1ccccn1 (centres undefined) | 5 | 0 | 73* | 0 | -5 | 98
COc1ccc(C(=O)Nc2ccc(NC(=O)c3ccccc3OC)nc2)cc1 | 79* | 0 | -10 | 4 | -79 | 92
Cc1ccc(S(=O)(=O)NCC(=O)N(CC(=O)NC2CCCC2)c2ccc3c(c2)OCCO3)cc1 | -18 | 0 | · | -1 | 18 | 96
COc1ccc(/C=N\Nc2ncc(F)c(N3CCOCC3)n2)cc1OC | 16 | 0 | 59* | 0 | -16 | 100
COc1ccccc1N=Nc1[nH]c2ccc(C)cc2c1O | · | 0 | 60* | 4 | · | 100
SMILES | SR-BI HDL uptake | HIF act | AHR activator | FXN GAA850 act | SR-BI DiI-HDL act | ABCB6 inh MLPCN
C=CCC1CCCCC1=C(C#N)c1ccccc1 (centres undefined) | · | · | · | 0 | · | 100
COc1ccc(-n2c(COc3cccc4ccccc34)nnc2SCC(=O)NCc2ccco2)cc1 | -4 | 0 | 2 | 1 | 4 | 90
COc1cc(OC)cc(-c2sc3ccc(OC)cc3c2C#CCO)c1 | 79* | · | 49* | 4 | -79 | 101
CC(C)(C)c1nc(SCC(=O)NC2CCCC2)c2ccccc2n1 | · | 0 | 0 | -2 | · | 101
COc1cc(F)cc(-c2ccc3c(c2)c(-c2cccs2)c(-c2cc(OC)cc(OC)c2)n3C)c1 | 37 | · | 1 | -1 | -37 | 97
Cc1ccc(C)c2sc(NC(=O)c3ccc(N4C(=O)CCC4=O)cc3)nc12 | 79* | 0 | -1 | 0 | -79 | 95
O=c1ccc(-c2ccccc2)nn1Cc1ccc(F)cc1Cl | -15 | -1 | 2 | -1 | 15 | 97
Cc1nn(-c2ccccc2)c(N2CCCC2)c1/C=N/NC(=O)c1cccc(S(=O)(=O)Nc2ccc(Cl)cc2)c1 | 77* | 0 | 6 | 2 | -77 | 95
Cc1cc(C(=O)CSc2nc(N)cc(=O)[nH]2)c(C)n1CCc1ccc(F)cc1 | 90* | 0 | -3 | 3 | -90 | 103
COc1ccc(CCNC(=O)Cn2c(=O)n(-c3ccc(F)cc3)c(=O)c3sccc32)cc1OC | · | 4 | · | -3 | · | 101
CCn1nc(C)c(/C=N/NC(=S)Nc2ccc(Cl)cc2Cl)c1C | · | 2 | 53* | 2 | · | 96
Cc1[nH]nc(-c2ccc(OCc3cnn(-c4ccccc4)c3)cc2O)c1Oc1ccccc1F | 25 | 0 | 50* | 1 | -25 | 97
Cc1nnc(-c2ccccc2)nc1N(C)C | -3 | 701* | 15 | 0 | 3 | 95
Cc1ccc(NC(=O)c2ccc(Cn3cc(Br)cn3)o2)cc1 | 4 | 1 | 60* | 3 | -4 | 97
CCCCC(=O)NC(c1ccc(OC)c(OC)c1)c1c(O)ccc2ccccc12 (centres undefined) | 7 | 0 | 2 | 0 | -7 | 96
CCn1nc(NC(=O)c2ccncc2)c2cc3cccc(C)c3nc21 | 15 | 0 | 32 | -4 | -15 | 99
Nc1nc2ccccc2n1/N=C/c1cccnc1 | -35 | 2 | 32 | 2 | 35 | 93
COc1ccccc1NC(=O)CN1CCN(C(=O)c2ccco2)CC1 | 9 | 0 | 0 | 0 | -9 | 101
O=C1CC(c2ccccc2)CC(O)=C1C=Nc1ccc(Cl)cc1 (centres undefined) | -9 | 0 | 55* | 2 | 9 | 94
N#CCCn1c(SCC(=O)c2c[nH]c3ccccc23)nc2ccccc21 | -5 | 0 | 33 | 0 | 5 | 95
CCOc1ncccc1C(=O)Nc1ccc2nc(C)sc2c1 | · | 1 | 10 | 7 | · | 92

Compound activity as filed in PubChem BioAssay.
